Reference: ChEMBL document CHEMBL2396611, “Synthesis and mechanism of hypoglycemic activity of benzothiazole derivatives” (J Med Chem, 2013)
The source made the active and inactive calls. No cut-off for these calls is given here.

Legend:
L6 [1] = test: Effect on total GLUT1 expression in rat L6 cell lysate at 25 uM after 30 mins to 5 hrs by Western blot analysis; assay type: functional, cell-based
Outline: (§1)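 Fully differentiated L6 myotubes, preconditioned in αMEM with 23.0 mM D-glucose; insulin exposure 30 min, test exposure 5 h. Whole-cell lysates made in Tris-HCl pH 7.5 buffer with phosphatase and protease inhibitors, 40 min at 4 °C. Protein measured by Bradford, 5-60 µg per lane. Western blot probed with rabbit polyclonal anti-GLUT1 or anti-GLUT4.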

L6 [2] = test: Effect on total GLUT4 expression in rat L6 cell lysate at 25 uM after 30 mins to 5 hrs by Western blot analysis; assay type: functional, cell-based; outline: as §1
Mus musculus [3] = test: Antidiabetic activity in overnight fast KKAy mouse assessed as total body glucose clearance at 30 to 75 mg/kg, sc bid for 2 days; assay type: functional; settings: dose mg/kg 30-75; route subcutaneous
Mus musculus [4] = test: Toxicity in overnight fast KKAy mouse assessed as reduction of daily food intake at 30 to 75 mg/kg, sc bid for 2 days; assay type: organism-based; design: dose 30-75 mg/kg, route subcutaneous; settings: in vivo, 48 h
Outline: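 Hyperglycemic KKAy mice given 30 or 75 mg/kg s.c. twice daily as a suspension in sesame oil; controls received oil (150 µl). Daily food intake recorded over the 2-day treatment; n=10 per group, mean ± SEM.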

Cytochrome P450 2C19 = Cytochrome P450 2C19 (Homo sapiens, UniProt P33261); test: Inhibition of CYP2C19 (unknown origin) by luminescent based assay; assay type: ADME
Cytochrome P450 2C9 = Cytochrome P450 2C9 (Homo sapiens, UniProt P11712); test: Inhibition of CYP2C9 (unknown origin) by luminescent based assay; assay type: ADME
Mus musculus [5] = test: Antidiabetic activity in KKAy mouse assessed as reduction of blood glucose level at 30 to 75 mg/kg, sc bid for 4 days; assay type: functional, organism-based
Outline: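 Hyperglycemic KKAy mice injected s.c. twice daily for 4 days with compound at 30 or 75 mg/kg suspended in sesame oil; controls received sesame oil (150 µl). Blood glucose measured at the indicated times, with day-zero levels taken as 100%. n=10 per group, mean ± SEM, compared with oil-treated group.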

Mus musculus [6] = test: Antidiabetic activity in po dosed KKAy mouse assessed as reduction of blood glucose level; assay type: functional, organism-based
L6 [7] = test: Increase of [3H]dGlc uptake in rat L6 cells after 5 hrs in presence of AMPK inhibitor compound C; assay type: functional, cell-based
Outline: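 Differentiated L6 myotubes held 24 h in αMEM with 2% FCS and 23.0 mM D-glucose, then serum-free medium with 0.5% BSA for 4 h. Compound C (5 µM) added 5 h before the uptake assay, alongside 25 µM test agent. Cells rinsed in PBS, then given 0.1 mM dGlc with 1.3 µCi/mL [3H]dGlc in PBS pH 7.4 for 5 min at room temperature. Lysed in 0.1% SDS and counted by scintillation; n=6.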

L6 [8] = test: Increase of myc-tagged GLUT1 translocation in rat L6 cell plasma membrane at 25 uM after 30 mins to 5 hrs by colorimetric analysis; assay type: functional, cell-based
Outline: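 L6 lines stably carrying GLUT4myc or GLUT1myc, treated 5 h with test agent or DMSO; insulin given for 30 min. Live myotubes incubated with rabbit anti-c-Myc (1:200), washed, fixed in 3% formaldehyde, then HRP anti-rabbit IgG (1:2000). Developed with OPD and read at 492 nm to give relative surface transporter abundance.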

L6 [9] = test: Cytotoxicity against rat L6 cells assessed as cell viability at 25 to 200 uM after 24 hrs by MTT assay; assay type: cell-based; settings: l6, 24 h
[10] = target: 5'-AMP-activated protein kinase catalytic subunit alpha-2 (Rattus norvegicus) (UniProt Q09137); test: Activation of AMPK in rat L6 cells assessed as AS-160 phosphorylation at Thr642 at 25 uM after 3 hrs by Western blot analysis relative to control; assay type: cell-based
Outline: (§2)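 Fully differentiated L6 myotubes, preincubated 3 h with or without 5 μM Compound C. Test agents: compound at 25 μM for 3 h, sorbitol 250 mM for 40 min, AICAR 4 mM for 30 min. Whole-cell lysates probed by Western blot for pSer79-ACC, ACC, pThr642-AS-160, AS-160 and α-tubulin; band densities summarized, n=3, vs respective controls.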

[11] = target: 5'-AMP-activated protein kinase catalytic subunit alpha-2 (Rattus norvegicus) (UniProt Q09137); test: Activation of AMPK in rat L6 cells assessed as ACC phosphorylation at Ser79 at 4 mM after 30 mins by Western blot analysis relative to control; assay type: cell-based; outline: as §2
[12] = target: 5'-AMP-activated protein kinase catalytic subunit alpha-2 (Rattus norvegicus) (UniProt Q09137); test: Activation of AMPK in rat L6 cells assessed as increase of [3H]dGlc uptake at 25 uM after 5 hrs in presence of insulin; assay type: cell-based
Outline: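 Myotubes in serum-free αMEM with 0.5% BSA and 23.0 mM D-glucose for 9 h. Compound 25 μM or DMSO (0.1% v/v) given for the last 5 h; insulin 100 nM for the last 20 min. [3H]dGlc uptake read as 5-min PBS pulse with 0.1 mmol/L dGlc; basal rate taken as 100%.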

L6 [13] = test: Activation of AMPKalpha in rat L6 cells assessed as phosphorylation at Thr172 at 150 uM after 4 hrs by Western blot analysis; assay type: cell-based
Outline: (§3)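 L6 myotubes treated 4 h with increasing compound concentrations (5 to 150 μM) or DMSO. Whole-cell lysates immunoblotted for pThr172-AMPKα, AMPKα and α-tubulin; phosphorylation expressed relative to DMSO-treated control.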

L6 [14] = test: Activation of AMPKalpha in rat L6 cells assessed as phosphorylation at Thr172 after 4 hrs by Western blot analysis; assay type: cell-based
L6 [15] = test: Activation of AMPKalpha in rat L6 cells assessed as phosphorylation at Thr172 at 100 uM after 1 hr by Western blot analysis; assay type: cell-based
Outline: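 L6 myotubes exposed for the indicated times to test compound (100 μM in the first series; 50–150 μM in the second) or 4 mM AICAR. Whole-cell lysates immunoblotted for pThr172-AMPKα, AMPKα and α-tubulin; band densities from three independent experiments vs respective controls.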

[16] = target: 5'-AMP-activated protein kinase catalytic subunit alpha-2 (Rattus norvegicus) (UniProt Q09137); test: Activation of AMPK in rat L6 cells assessed as increase of [3H]dGlc uptake at 25 uM after 5 hrs relative to control; assay type: cell-based
Outline: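 Fully differentiated L6 myotubes preincubated 24 h in αMEM with 2% FCS and 23.0 mmol/L D-glucose, then 4 h serum-free with 0.5% BSA. Compound or DMSO vehicle given for the indicated times or concentrations. Uptake read after 5 min at room temperature in PBS pH 7.4 with 0.1 mmol/L dGlc and 1.3 μCi/mL [3H]dGlc, by scintillation of SDS lysates. Zero-time basal rate set as 100%; n=6.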

L6 [17] = test: Activation of AMPKalpha in rat L6 cells assessed as phosphorylation at Thr172 at 150 uM after 4 hrs by Western blot analysis relative to control; assay type: cell-based; outline: as §3
L6 [18] = test: Activation of AMPKalpha in rat L6 cells assessed as phosphorylation at Thr172 at 100 uM after 4 hrs by Western blot analysis relative to control; assay type: cell-based; outline: as §3
L6 [19] = test: Activation of AMPKalpha in rat L6 cells assessed as phosphorylation at Thr172 at 50 uM after 4 hrs by Western blot analysis relative to control; assay type: cell-based; outline: as §3
[20] = target: 5'-AMP-activated protein kinase catalytic subunit alpha-2 (Rattus norvegicus) (UniProt Q09137); test: Activation of AMPK in rat L6 cells assessed as AS-160 phosphorylation at Thr642 after 30 mins by Western blot analysis relative to control

5'-AMP-activated protein kinase catalytic subunit alpha-2 (Rattus norvegicus), sequence (Q09137 whole entry): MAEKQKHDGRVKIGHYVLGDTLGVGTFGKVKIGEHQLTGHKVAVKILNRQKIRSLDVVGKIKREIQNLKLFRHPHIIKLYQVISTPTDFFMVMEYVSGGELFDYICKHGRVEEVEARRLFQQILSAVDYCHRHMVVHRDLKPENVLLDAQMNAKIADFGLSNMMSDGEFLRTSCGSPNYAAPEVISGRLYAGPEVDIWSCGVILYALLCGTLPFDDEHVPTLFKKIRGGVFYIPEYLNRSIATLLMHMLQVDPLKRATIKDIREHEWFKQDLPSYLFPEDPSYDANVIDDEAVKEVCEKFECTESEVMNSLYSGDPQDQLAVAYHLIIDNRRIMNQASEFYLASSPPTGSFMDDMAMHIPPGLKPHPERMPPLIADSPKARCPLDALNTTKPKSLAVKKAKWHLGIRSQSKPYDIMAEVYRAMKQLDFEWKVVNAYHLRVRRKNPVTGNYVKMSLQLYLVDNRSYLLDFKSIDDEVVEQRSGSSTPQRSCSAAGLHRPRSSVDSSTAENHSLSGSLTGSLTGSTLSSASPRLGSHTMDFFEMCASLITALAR
Cytochrome P450 2C19, sequence (P33261 whole entry): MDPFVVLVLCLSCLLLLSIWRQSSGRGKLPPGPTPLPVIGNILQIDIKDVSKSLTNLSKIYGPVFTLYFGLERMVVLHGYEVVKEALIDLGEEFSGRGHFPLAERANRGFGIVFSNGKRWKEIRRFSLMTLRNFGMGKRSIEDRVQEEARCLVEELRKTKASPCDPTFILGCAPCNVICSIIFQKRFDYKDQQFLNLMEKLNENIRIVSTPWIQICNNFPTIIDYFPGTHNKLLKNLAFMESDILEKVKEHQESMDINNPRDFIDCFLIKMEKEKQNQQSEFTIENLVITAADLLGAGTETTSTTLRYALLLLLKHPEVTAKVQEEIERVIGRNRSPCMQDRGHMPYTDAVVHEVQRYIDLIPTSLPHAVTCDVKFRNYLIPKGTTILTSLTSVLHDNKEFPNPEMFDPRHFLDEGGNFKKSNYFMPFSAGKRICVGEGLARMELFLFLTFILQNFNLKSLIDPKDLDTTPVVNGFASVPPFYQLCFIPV
Cytochrome P450 2C9, sequence (P11712 whole entry): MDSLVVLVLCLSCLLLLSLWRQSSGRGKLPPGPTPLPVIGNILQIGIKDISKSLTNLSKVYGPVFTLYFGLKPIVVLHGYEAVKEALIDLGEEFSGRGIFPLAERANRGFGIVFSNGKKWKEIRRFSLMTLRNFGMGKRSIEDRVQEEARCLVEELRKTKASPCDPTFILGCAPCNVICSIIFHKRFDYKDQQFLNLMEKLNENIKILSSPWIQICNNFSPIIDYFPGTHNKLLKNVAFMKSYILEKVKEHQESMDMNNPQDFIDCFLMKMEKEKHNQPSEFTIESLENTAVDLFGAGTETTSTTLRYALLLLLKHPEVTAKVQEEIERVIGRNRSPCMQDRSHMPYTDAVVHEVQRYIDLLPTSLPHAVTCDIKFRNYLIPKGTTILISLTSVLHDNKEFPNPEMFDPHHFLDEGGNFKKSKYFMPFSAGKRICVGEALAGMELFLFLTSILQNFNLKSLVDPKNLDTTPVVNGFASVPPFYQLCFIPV

- inhibition (INH) (Cytochrome P450 2C19): Not Active
- inhibition (INH) (Cytochrome P450 2C9): Not Active
- fold change (FC) [10]: 1.09
- fold change (FC) [11]: 3.63
- Activity [12]: Active
- Activity [16]: Active
- fold change (FC) [20]: 1.62
Structure (SMILES): CCOc1ccc2nc(SCc3nc4ccccc4s3)sc2c1
- Activity (L6 [1]): inactive
- Activity (L6 [2]): inactive
- Activity (Mus musculus [3]): 40%
- Activity (Mus musculus [4]): Non-toxic
- Activity (Mus musculus [5]): Active
- Activity (Mus musculus [6]): inactive
- Activity (L6 [7]): inactive
- Activity (L6 [8]): inactive
- Activity (L6 [9]): Non-toxic
- fold change (FC) (L6 [13]): 7.6
- Activity (L6 [14]): Dose-dependent effect
- Activity (L6 [15]): Active
- fold change (FC) (L6 [17]): 7.6
- fold change (FC) (L6 [18]): 5.2
- fold change (FC) (L6 [19]): 6
